Activity calls are given as the source filed them. The calls are words filed in the database; no cut-off is given here.
What was measured:
DU-145 [1] = assay: Cytotoxicity against androgen receptor-deficient human DU145 cells after 96 hrs by trypan blue exclusion assay; type: functional, cell-based; details: DU-145, 96 h
How it was run: (§1)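 Cells grown in DMEM or RPMI with 10% FBS and penicillin-streptomycin. Seeded at 1.0 × 10^5 cells/mL/well in 6-well dishes; compounds were added 24 h later at various concentrations. Viable cells were counted by trypan blue exclusion from duplicate wells after 96 h of treatment, giving a dose-response endpoint.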

MIA PaCa-2 = assay: Cytotoxicity against human MIAPaCa2 cells after 96 hrs by trypan blue exclusion assay; type: functional, cell-based; details: MIA PaCa-2, 96 h; how it was run: as §1
[2] = Cytotoxicity against human HTB-126 cells after 96 hrs by trypan blue exclusion assay; type: functional, cell-based; details: HTB126, 96 h; how it was run: as §1
HeLa [3] = assay: Induction of mitotic arrest in human HeLa cells assessed as dispersed chromosome spread with three or more tubulin bundles at 0.5 uM after 18 hrs by FITC-conjugated DAPI staining based fluorescence microscopy; type: functional, cell-based
How it was run: (§2)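 HeLa grown on glass coverslips and exposed for 18 h to test agent (0.25 or 0.5 μM), paclitaxel or vincristine (0.005 μM), or DMSO. Cells were fixed in 4% paraformaldehyde, blocked, permeabilised, and stained with FITC anti-α-tubulin (1:400) and then DAPI (0.5 ug/mL). Mitotic spindles or interphase cytoplasmic microtubules were scored by fluorescence microscopy at 100x.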

DU-145 [4] = assay: Cell cycle arrest in human DU145 cells assessed as accumulation at G2/M phase at 2.5 uM by propidium iodide staining based FACS analysis; type: functional; details: TDE = time-dependent effect
How it was run: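 DU145 plated at 1.0 × 10^6 cells/dish and dosed 24 h later at 2.5 μM. Floating and trypsinised cells were pooled at 24, 48 and 72 h, fixed in ice-cold 70% ethanol for at least 24 h, stained 30 min at 37 °C with propidium iodide and RNase A, and analysed for DNA content by flow cytometry.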

Raji = assay: Cytotoxicity against human Raji cells after 96 hrs by trypan blue exclusion assay; type: functional, cell-based; how it was run: as §1
BT-474 = assay: Cytotoxicity against human BT474 cells expressing estrogen receptor after 96 hrs by trypan blue exclusion assay; type: functional, cell-based; details: BT-474, 96 h; how it was run: as §1
Caco-2 = assay: Cytotoxicity against human Caco2 cells after 96 hrs by trypan blue exclusion assay; type: functional, cell-based; details: Caco-2, 96 h; how it was run: as §1
HeLa [5] = assay: Induction of mitotic arrest in human HeLa cells assessed as increase of phosphorylated histone H3 at Ser10 level at 1 uM after 6 hrs by Western blotting; type: functional, cell-based
How it was run: (§3)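 HeLa treated with 1 μM and harvested at set times. Pellets were frozen, then lysed in HEPES/Triton X-100/NaCl buffer, pH 7.5, with phosphatase and protease inhibitors. Blots were probed sequentially for phospho-histone H3 (Ser10), histone H3, cyclin B1, PLK-1 and BubR1, with GAPDH as loading control. Antibodies: primary 1:1000, secondary 1:10,000. Fold increase is relative to control. N=3.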

SNU-5 = assay: Cytotoxicity against human SNU5 cells after 96 hrs by trypan blue exclusion assay; type: functional, cell-based; details: SNU-5, 96 h; how it was run: as §1
[6] = Cytotoxicity against human COLO320 cells after 96 hrs by trypan blue exclusion assay; type: functional, cell-based; details: COLO 320, 96 h; how it was run: as §1
PANC-1 = assay: Cytotoxicity against human PANC1 cells after 96 hrs by trypan blue exclusion assay; type: functional, cell-based; details: PANC-1, 96 h; how it was run: as §1
SK-MEL-28 = assay: Cytotoxicity against human SK-MEL-28 cells after 96 hrs by trypan blue exclusion assay; type: functional, cell-based; details: SK-MEL-28, 96 h; how it was run: as §1
MCF7 = assay: Cytotoxicity against human MCF7 cells expressing estrogen receptor after 96 hrs by trypan blue exclusion assay; type: functional, cell-based; details: MCF7, 96 h; how it was run: as §1
HeLa [7] = assay: Induction of mitotic arrest in human HeLa cells assessed as increase of phosphorylated BUBR1 level at 1 uM after 6 hrs by Western blotting relative to control; type: functional; how it was run: as §3
DU-145 [8] = assay: Cell cycle arrest in human DU145 cells assessed as accumulation at G2/M phase after 24 hrs using propidium iodide staining by FACS analysis; type: functional, cell-based
How it was run: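 DU145 plated at 1.0 × 10^6 cells per dish, treated 24 h later for 24 h across a range of concentrations. Cells were fixed in ice-cold 70% ethanol, stained with propidium iodide plus RNase A for 30 min at 37 °C, and DNA content was read by flow cytometry. Phases: G1 (2N), S (>2N<4N), G2/M (4N). N=3.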

HeLa [9] = assay: Cytotoxicity against human HeLa cells after 96 hrs by trypan blue exclusion assay; type: functional, cell-based; how it was run: as §1
HCT-15 = assay: Cytotoxicity against human HCT15 cells after 96 hrs by trypan blue exclusion assay; type: functional, cell-based; details: HCT-15, 96 h; how it was run: as §1
HeLa [10] = assay: Induction of apoptosis in human HeLa cells assessed as cleavage of PARP at 1 uM after 24 hrs by Western blot analysis; type: functional, cell-based
How it was run: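 HeLa exposed to 1.0 μM for a time course. Lysates were resolved on 10% SDS-PAGE, blotted to nitrocellulose and probed with anti-PARP (primary 1:1000, secondary 1:10,000), with ECL detection. Cleaved PARP was taken as the apoptosis/caspase-3 marker. N=3.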

[11] = Cytotoxicity against human MESSA/DX5 cells after 96 hrs by trypan blue exclusion assay; type: functional, cell-based; details: MES-SA/Dx5, 96 h; how it was run: as §1
A549 = assay: Cytotoxicity against human A549 cells after 96 hrs by trypan blue exclusion assay; type: functional, cell-based; details: A549, 96 h; how it was run: as §1
HeLa [12] = assay: Inhibition of cytoplasmic microtubule polymerization in human HeLa cells at 0.5 uM after 18 hrs by FITC-conjugated DAPI staining based fluorescence microscopy; type: cell-based; how it was run: as §2
HeLa [13] = assay: Induction of mitotic arrest in human HeLa cells assessed as increase of phosphorylated cyclin B1 level at 1 uM after 6 hrs by Western blotting relative to control; type: functional; how it was run: as §3
HeLa [14] = assay: Induction of mitotic arrest in human HeLa cells assessed as increase of phosphorylated PLK1 level at 1 uM after 6 hrs by Western blotting relative to control; type: functional; how it was run: as §3
SK-BR-3 = assay: Cytotoxicity against estrogen receptor-deficient human SKBR3 cells after 96 hrs by trypan blue exclusion assay; type: functional, cell-based; details: SK-BR-3, 96 h; how it was run: as §1
HeLa [15] = assay: Induction of mitotic arrest in human HeLa cells assessed as increase of phosphorylated Bcl2 level at 1 uM after 24 hrs by Western blotting relative to control; type: functional
HeLa [16] = assay: Induction of mitotic arrest in human HeLa cells assessed as unbound chromosome outside metaphase plate at 0.25 uM after 18 hrs by FITC-conjugated DAPI staining based fluorescence microscopy; type: functional, cell-based; how it was run: as §2
BT-20 = assay: Cytotoxicity against estrogen receptor-deficient human BT20 cells after 96 hrs by trypan blue exclusion assay; type: functional, cell-based; details: BT-20, 96 h; how it was run: as §1
[17] = Cytotoxicity against human MES-SA cells after 96 hrs by trypan blue exclusion assay; type: functional, cell-based; how it was run: as §1
NCI-N87 = assay: Cytotoxicity against human NCI-N87 cells after 96 hrs by trypan blue exclusion assay; type: functional, cell-based; details: NCI-N87, 96 h; how it was run: as §1
K562 = assay: Cytotoxicity against human K562 cells after 96 hrs by trypan blue exclusion assay; type: functional, cell-based; details: K562, 96 h; how it was run: as §1
HeLa [18] = assay: Induction of mitotic arrest in human HeLa cells assessed as increase of phosphorylated histone H3 at Ser10 level at 1 uM after 24 hrs by Western blotting relative to control; type: functional; how it was run: as §3
HeLa [19] = assay: Induction of mitotic arrest in human HeLa cells assessed as unbound chromosome outside metaphase plate at 0.005 uM after 18 hrs by FITC-conjugated DAPI staining based fluorescence microscopy; type: functional, cell-based; how it was run: as §2
[20] = Drug resistant, ratio of IC50 for human MESSA/DX5 cells to IC50 for human MESSA cells; type: functional, MES-SA
How it was run: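 MES-SA uterine sarcoma cells and the P-glycoprotein-expressing multidrug-resistant MES-SA/DX5 sub-line were grown in DMEM or RPMI with 10% FBS. Cells were plated in 6-well dishes at 1.0 × 10^5 cells/mL/well, dosed at various concentrations 24 h later, and exposed for 96 h. Viable cells were counted by trypan blue exclusion from duplicate wells. The resistant/parental IC50 ratio was taken.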

HeLa [21] = assay: Inhibition of cytoplasmic microtubule polymerization in human HeLa cells at 0.005 uM after 18 hrs by FITC-conjugated DAPI staining based fluorescence microscopy; type: cell-based; how it was run: as §2

COc1ccc(N/C=C\C(=O)c2cc(OC)c(OC)c(OC)c2Br)cc1O
IC50 (DU-145 [1]): 60 nM
IC50 (MIA PaCa-2): 800 nM
IC50 [2]: 100 nM
Activity (HeLa [3]): Active
Activity (DU-145 [4]): tde
IC50 (Raji): 200 nM
IC50 (BT-474): 100 nM
IC50 (Caco-2): 250 nM
Activity (HeLa [5]): Active
IC50 (SNU-5): 250 nM
IC50 [6]: 150 nM
IC50 (PANC-1): 200 nM
IC50 (SK-MEL-28): 200 nM
IC50 (MCF7): 400 nM
fold change (FC) (HeLa [7]): 2.95
Activity (DU-145 [8]): Dose-dependent effect
IC50 (HeLa [9]): 200 nM
IC50 (HCT-15): 40 nM
Activity (HeLa [10]): Active
IC50 [11]: 500 nM
IC50 (A549): 900 nM
inhibition (HeLa [12]): inactive
fold change (FC) (HeLa [13]): 2.5
fold change (FC) (HeLa [14]): 2.5
IC50 (SK-BR-3): 300 nM
fold change (FC) (HeLa [15]): 88
Activity (HeLa [16]): Active
IC50 (BT-20): 750 nM
IC50 [17]: 250 nM
IC50 (NCI-N87): 300 nM
IC50 (K562): 100 nM
fold change (FC) (HeLa [18]): 121

COc1cc(C(=O)/C=C\Nc2ccc(C(F)(F)F)cc2)cc(OC)c1OC
IC50 (DU-145 [1]): 500 nM
IC50 (K562): 500 nM

COc1cc(C(=O)/C=C\Nc2ccccc2O)c(Br)c(OC)c1OC
IC50 (DU-145 [1]): 250 nM
IC50 (K562): 200 nM

COc1ccc(N/C=C\C(=O)c2cc(OC)c(OC)c(OC)c2Br)cc1
IC50 (DU-145 [1]): 200 nM
IC50 (K562): 250 nM

COc1ccc(N/C=C\C(=O)c2c(OC)cc(OC)cc2OC)c(OC)c1
IC50 (DU-145 [1]): 75000 nM
IC50 (K562): 75000 nM

CC(=O)O[C@H]1C(=O)[C@@]2(C)[C@H]([C@H](OC(=O)c3ccccc3)[C@]3(O)C[C@H](OC(=O)[C@H](O)[C@@H](NC(=O)c4ccccc4)c4ccccc4)C(C)=C1C3(C)C)[C@]1(OC(C)=O)CO[C@@H]1C[C@@H]2O [PACLITAXEL]
Activity (HeLa [19]): Active
Ratio IC50 [20]: >100
IC50 [11]: 750 nM
IC50 [17]: 4 nM
inhibition (HeLa [21]): inactive

COc1cc(C(=O)/C=C\Nc2ccc3cc[nH]c3c2)cc(OC)c1OC
IC50 (DU-145 [1]): 100 nM
IC50 (K562): 200 nM

COc1ccc(N/C=C\C(=O)c2ccc(OC)cc2)cc1
IC50 (DU-145 [1]): 75000 nM
IC50 (K562): 100000 nM

COc1cc(OC)c(N/C=C\C(=O)c2c(OC)cc(OC)cc2OC)c(OC)c1
IC50 (DU-145 [1]): 75000 nM
IC50 (K562): 50000 nM

COc1cc(OC)c(C(=O)/C=C\Nc2ccccc2O)c(OC)c1
IC50 (DU-145 [1]): 25000 nM
IC50 (K562): 75000 nM

COc1cc(C(=O)/C=C\Nc2cccc3cc[nH]c23)cc(OC)c1OC
IC50 (DU-145 [1]): 2500 nM
IC50 (K562): 2500 nM

COc1ccc(N/C=C\C(=O)c2cc(OC)c(OC)c(OC)c2Cl)cc1O
IC50 (DU-145 [1]): 200 nM
IC50 (K562): 250 nM

COc1cc(C(=O)/C=C\Nc2ccccc2O)cc(OC)c1OC
IC50 (DU-145 [1]): 250 nM
IC50 (K562): 500 nM

COc1cc(C(=O)/C=C\Nc2ccc(OC(F)(F)F)cc2)cc(OC)c1OC
IC50 (DU-145 [1]): 3000 nM
IC50 (K562): 20000 nM

COc1ccc(N/C=C\C(=O)c2cc(OC)c(OC)c(OC)c2)cc1N
IC50 (DU-145 [1]): 100 nM
IC50 (K562): 250 nM

COc1cc(OC)c(C(=O)/C=C\Nc2cc(OC)c(OC)c(OC)c2)c(OC)c1
IC50 (DU-145 [1]): 35000 nM
IC50 (K562): 75000 nM

COc1ccc(N/C=C\C(=O)c2c(OC)cc(OC)cc2OC)cc1
IC50 (DU-145 [1]): 75000 nM
IC50 (K562): 75000 nM

From ChEMBL document CHEMBL2086284, “(Z)-1-aryl-3-arylamino-2-propen-1-ones, highly active stimulators of tubulin polymerization: synthesis, structure-activity relationship (SAR), tubulin polymerization, and cell growth inhibition studies” (J Med Chem, 2012)
